Experimental data reported in ChEMBL document CHEMBL5705906 (Nat Commun, 2017).
Calls of active or inactive are those of the source.

Legend:
[1] = system: BaF3; test: Inhibition of EGFR-C797S/T790M/del19 mutant in mouse BaF3 cells assessed as reduction in S6 phosphorylation incubated for 6 hrs by Western blotting analysis; type: cell-based
How it was run: (§1)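 Ba/F3 cells carrying the stated EGFR mutant were made IL-3-independent after 1 week of 7 µM blasticidin selection. They were grown in low-glucose DMEM with 10% FBS and exposed to inhibitor for 6 h. Cells were washed in cold PBS, lysed in SDS buffer (100 mM Tris, 1% SDS, 10% glycerol) and boiled 5 min. Protein was measured by BCA, run on SDS-PAGE, transferred to PVDF, blocked in 5% BSA or milk/TBS-T, and immunoblotted.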

[2] = system: BaF3; test: Inhibition of EGFR-del19 mutant in mouse BaF3 cells assessed as inhibition of ERK phosphorylation at 10 to 1000 nM incubated for 6 hrs by Western blotting analysis; type: cell-based; conditions: dose 10-1000 nM; how it was run: as §1
[3] = system: BaF3; test: Inhibition of EGFR-T790M/del19 mutant in mouse BaF3 cells assessed as inhibition of S6 phosphorylation at 10 to 1000 nM incubated for 6 hrs by Western blotting analysis; type: cell-based; conditions: dose 10-1000 nM; how it was run: as §1
[4] = system: BaF3; type: cell-based; conditions: Mus musculus, dose 10-1000 nM, time 6.0 hrs
[5] = system: BaF3; test: Inhibition of EGFR-C797S/T790M/L858R mutant in mouse BaF3 cells assessed as inhibition of EGFR phosphorylation at 10 to 1000 nM incubated for 6 hrs by Western blotting analysis; type: cell-based; conditions: dose 10-1000 nM
How it was run: (§2)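 Ba/F3 cells expressing EGFR-L858R-series mutants treated with inhibitors for 6 h. SDS lysates quantified by BCA, run on SDS-PAGE and blotted to PVDF. Probed for phospho-EGFR (Tyr1068), total EGFR and downstream phospho-proteins.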

[6] = system: BaF3; test: Inhibition of EGFR-C797S/T790M/L858R mutant expressed in mouse BaF3 cells assessed as inhibition of Akt phosphorylation at 10 to 1000 nM incubated for 6 hrs by Western blotting analysis; type: cell-based; conditions: dose 10-1000 nM; how it was run: as §2
[7] = system: BaF3; test: Inhibition of EGFR-C797S/T790M/L858R mutant expressed in mouse BaF3 cells assessed as inhibition of ERK phosphorylation at 10 to 1000 nM incubated for 6 hrs by Western blotting analysis; type: cell-based; conditions: dose 10-1000 nM; how it was run: as §2
[8] = system: PC-9; test: Inhibition of EGFR T790M/del19 mutant in human PC-9 cells assessed as reduction in ERK phosphorylation at 10 to 1000 nM by Western blotting analysis; type: cell-based; conditions: dose 10-1000 nM
[9] = system: PC-9; type: functional, organism-based; conditions: Homo sapiens, dose 75.0 mg/kg, route po, time 15.0 day
[10] = system: PC-9; test: Anti-tumor activity against EGFR T790M/del19 mutant expressing gefitinib-resistant human PC-9 cells xenografted in Balb-c nu/nu mouse assessed as growth inhibition at 75 mg/kg, po administered for 42 days; type: functional, organism-based; conditions: time 42.0 day
[11] = system: PC-9; test: Anti-tumor activity against EGFR T790M/del19 mutant expressing gefitinib-resistant human PC-9 cells xenografted in Balb-c nu/nu mouse assessed as prolonged survival at 75 mg/kg, po administered for 42 days; type: functional, organism-based; conditions: time 42.0 day
[12] = Toxicity against Balb-c nu/nu mouse xenografted with human PC-9 cells expressing EGFR-C797S/T790M/del19 mutant assessed as change in body weight at 75 mg/kg, po administered for 60 days and measured twice weekly in presence of cetuximab; type: organism-based; conditions: in vivo, 1440 h, time 60 day
How it was run: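 Balb-c nu/nu mice carried subcutaneous PC9 triple-mutant xenografts (6×10^6 cells in 1:2 Matrigel) and were randomized at ~200 mm³. […] Body weight was measured twice weekly, N=6 per arm.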

[13] = Toxicity against Balb-c nu/nu mouse xenografted with human PC-9 cells expressing EGFR-C797S/T790M/del19 mutant assessed as change in body weight at 75 mg/kg, po administered for 15 days and measured twice weekly; type: organism-based; conditions: in vivo, 360 h, time 15 day
How it was run: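 PC9 triple-mutant cells (6×10^6 in 100 µl 1:2 Matrigel) were implanted subcutaneously in Balb-c nu/nu mice. At a mean tumour volume of ~200 mm³, mice were randomized, excluding the top and bottom 5% by tumour size. […] Body weight was recorded twice weekly, n=6 per group, and tumours were resected on treatment day 15.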

[14] = system: BaF3; conditions: Mus musculus, dose 10-1000 nM
[15] = system: BaF3; conditions: Mus musculus, dose 10-1000 nM; remark: listed apart in the source
[16] = system: BaF3; conditions: Mus musculus, dose 10-1000 nM, time 6.0 hrs
[17] = system: Epidermal growth factor receptor (Homo sapiens), P00533 [UNDEFINED MUTATION]; conditions: MGH121, dose 10-1000 nM
[18] = system: Epidermal growth factor receptor (Homo sapiens), P00533 [UNDEFINED MUTATION]; conditions: MGH121, dose 10-1000 nM; remark: listed apart in the source
[19] = system: Epidermal growth factor receptor (Homo sapiens), P00533 [UNDEFINED MUTATION]; conditions: PC-9, dose 10-1000 nM
[20] = system: Epidermal growth factor receptor (Homo sapiens), P00533 [UNDEFINED MUTATION]; conditions: PC-9, dose 10-1000 nM; remark: listed apart in the source
[21] = system: BaF3; conditions: Mus musculus, dose 30-1000 nM, time 6.0 hrs
[22] = system: BaF3; conditions: Mus musculus, dose 30-1000 nM, time 6.0 hrs; remark: listed apart in the source
[23] = system: Epidermal growth factor receptor (Homo sapiens), P00533 [UNDEFINED MUTATION]; conditions: PC-9, dose 500.0 nM, time 48.0 hrs
[24] = system: Epidermal growth factor receptor (Homo sapiens), P00533 [UNDEFINED MUTATION]; conditions: PC-9, dose 500.0 nM, time 48.0 hrs; remark: listed apart in the source
[25] = system: Epidermal growth factor receptor (Homo sapiens), P00533 [UNDEFINED MUTATION]; conditions: PC-9, dose 500.0 nM, time 48.0 hrs; remark: listed apart in the source
[26] = system: Epidermal growth factor receptor (Homo sapiens), P00533 [UNDEFINED MUTATION]; conditions: PC-9, dose 500.0 nM, time 48.0 hrs; remark: listed apart in the source
[27] = system: Epidermal growth factor receptor (Homo sapiens), P00533 [UNDEFINED MUTATION]; conditions: PC-9, dose 500.0 nM, time 48.0 hrs; remark: listed apart in the source
[28] = system: Epidermal growth factor receptor (Homo sapiens), P00533 [UNDEFINED MUTATION]; conditions: MGH121, dose 500.0 nM, time 48.0 hrs
[29] = system: Epidermal growth factor receptor (Homo sapiens), P00533 [UNDEFINED MUTATION]; conditions: MGH121, dose 500.0 nM, time 6-48 hrs, TDE = time-dependent effect
[30] = system: PC-9; conditions: Homo sapiens, dose 75.0 mg/kg, route po, time 60.0 day
[31] = system: PC-9; conditions: Homo sapiens, dose 75.0 mg/kg, route po, time 60.0 day; remark: listed apart in the source
[32] = system: PC-9; conditions: Homo sapiens, dose 75.0 mg/kg, route po, time 60.0 day; remark: listed apart in the source

Sequence of Epidermal growth factor receptor (Homo sapiens), P00533 [UNDEFINED MUTATION] (P00533 whole entry, looked up, change not shown): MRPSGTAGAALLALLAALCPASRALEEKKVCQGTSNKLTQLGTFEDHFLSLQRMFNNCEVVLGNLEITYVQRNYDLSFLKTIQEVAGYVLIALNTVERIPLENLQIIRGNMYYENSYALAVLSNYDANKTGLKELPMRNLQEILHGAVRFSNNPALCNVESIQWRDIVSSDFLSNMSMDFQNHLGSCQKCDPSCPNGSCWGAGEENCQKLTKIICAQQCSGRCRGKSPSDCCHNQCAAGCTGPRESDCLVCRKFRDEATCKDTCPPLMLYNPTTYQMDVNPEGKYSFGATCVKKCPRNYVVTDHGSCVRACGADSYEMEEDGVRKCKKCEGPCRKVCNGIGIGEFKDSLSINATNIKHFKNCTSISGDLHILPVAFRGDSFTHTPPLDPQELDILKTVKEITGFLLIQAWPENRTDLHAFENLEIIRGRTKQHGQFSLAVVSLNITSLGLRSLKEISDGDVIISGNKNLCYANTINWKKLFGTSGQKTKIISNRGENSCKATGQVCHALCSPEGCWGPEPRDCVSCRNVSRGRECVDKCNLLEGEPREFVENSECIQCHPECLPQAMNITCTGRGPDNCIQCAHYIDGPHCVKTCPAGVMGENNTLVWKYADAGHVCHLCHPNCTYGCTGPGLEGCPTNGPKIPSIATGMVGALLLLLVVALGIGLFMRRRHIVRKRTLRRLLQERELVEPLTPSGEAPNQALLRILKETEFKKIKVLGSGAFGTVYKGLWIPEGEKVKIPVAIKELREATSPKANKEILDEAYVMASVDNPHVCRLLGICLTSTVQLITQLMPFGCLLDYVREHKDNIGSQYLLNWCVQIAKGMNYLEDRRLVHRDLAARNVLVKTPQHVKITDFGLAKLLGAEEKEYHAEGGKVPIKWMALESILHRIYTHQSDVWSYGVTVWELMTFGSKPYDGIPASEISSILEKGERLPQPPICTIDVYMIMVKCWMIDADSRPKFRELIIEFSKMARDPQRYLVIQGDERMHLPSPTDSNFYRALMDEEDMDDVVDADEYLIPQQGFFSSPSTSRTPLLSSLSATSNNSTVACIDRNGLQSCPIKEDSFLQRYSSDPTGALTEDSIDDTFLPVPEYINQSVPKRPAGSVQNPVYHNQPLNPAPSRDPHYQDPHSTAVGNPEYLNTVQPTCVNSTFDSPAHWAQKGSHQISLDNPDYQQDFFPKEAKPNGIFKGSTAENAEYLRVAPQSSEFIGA

COc1cc(N2CCC(N3CCN(C)CC3)CC2)ccc1Nc1ncc(Cl)c(Nc2ccccc2P(C)(C)=O)n1 [BRIGATINIB]
inactive: inhibition [23] | inhibition [28]
Non-Toxic: Activity [12] | Activity [13]
active: inhibition [1] Dose-Dependent Effect | inhibition [2] | inhibition [3] | inhibition [4] | inhibition [5] | inhibition [6] | inhibition [7] | inhibition [8] | Activity [9] | Activity [10] | Activity [11] | inhibition [14] Dose-Dependent Effect | inhibition [15] Dose-Dependent Effect | inhibition [16] | inhibition [17] | inhibition [18] | inhibition [19] | inhibition [20] | inhibition [21] | inhibition [22] | inhibition [24] | inhibition [25] | inhibition [26] | inhibition [27] | inhibition [29] Tde | inhibition [30] | inhibition [31] | inhibition [32]
